GPR7 antag: human neuropeptides B/W receptor 1 antagonism. P48145. GPR7-expressing cells, fluorescence antagonist assay. inhibition, % at 4.4 µM. actives 1.1% (n = 290,000). AID 1861; in the data active = inhibition above about 16%, passing the limit was not always enough;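 also: cells stimulated with the agonist NPW; 0% = agonist with vehicle and 100% = vehicle without agonist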
CHO parental Ca: signal in parental CHO cells, OX1R antagonist counter-screen. parental CHO-K1, ATP-induced calcium, Fluo-8 fluorescence. inhibition, % at 5.6 µM. actives 0.63% (n = 330,000);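 active = inhibition above that plate's mean sample inhibition plus 3 SD, cut at about 26% in these data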;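 also: 0% = ATP-challenged DMSO wells and 100% = DMSO wells without ATP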
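material = parental CHO cells | also added = ATP as calcium-mobilizing challenge | dosing = single point at 5.6 µM | detection = intracellular calcium via Fluo-8 no-wash fluorescent dye | read-out = % inhibition | benchmarks = low control ATP plus DMSO, high control DMSO only | repeats = one well per compound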
GalR3 antag: human GalR3 antagonism. O60755. HEK293 GalR3-CNG cAMP membrane potential fluorescence; galR3 body fused to GalR1 C-terminus. inhibition, % at 3 µM. actives 0.44% (n = 360,000);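 active = inhibition above the screen-wide average plus 3 SD, cut at about 13% in these data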;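 also: forskolin and galanin both at EC90 stimulate the cells; cAMP rise reported by CNG channel membrane potential dye signal; 0% = forskolin plus galanin with DMSO and 100% = forskolin alone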
OX1R antag-1: OX1R (human) antagonism; AID 485270; OX1R-expressing cells, FRET antagonist read-out; actives 1.8% (n = 330,000); inhibition, % at 6.6 µM; in the data active = inhibition mostly above about 38%, no sharp cut-off; inactive = mostly below about 40%;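 also: 0% = agonist challenge alone and 100% = reference antagonist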
Target sequence (O43613 whole entry, looked up): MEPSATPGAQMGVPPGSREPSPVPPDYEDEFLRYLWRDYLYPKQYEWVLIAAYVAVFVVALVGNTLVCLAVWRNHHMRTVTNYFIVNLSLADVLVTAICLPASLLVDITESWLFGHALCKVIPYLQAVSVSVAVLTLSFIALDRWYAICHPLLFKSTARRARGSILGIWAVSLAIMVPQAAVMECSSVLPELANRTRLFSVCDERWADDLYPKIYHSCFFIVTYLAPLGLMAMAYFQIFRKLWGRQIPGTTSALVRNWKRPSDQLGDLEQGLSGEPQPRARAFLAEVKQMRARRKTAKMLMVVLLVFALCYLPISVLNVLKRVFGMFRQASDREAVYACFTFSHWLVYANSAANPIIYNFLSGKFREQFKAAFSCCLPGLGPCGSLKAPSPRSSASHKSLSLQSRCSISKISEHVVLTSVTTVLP
OX1R antag-2: blocks the human orexin 1 receptor. O43613. CHO/OX1R cells, Fluo-8 calcium fluorescence, orexin A. inhibition, % at 5 µM. actives 0.43% (n = 330,000). AID 434989;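 active = inhibition above its plate's threshold, mean inhibition of all tested compounds on the plate plus 3 SD, cut at about 37% in these data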;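 also: 0% = orexin A challenge wells and 100% = SB-334867-A antagonist wells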
* = called active by the depositor. Hits are enriched below; roughly 3.1% of the tested compounds scored in any of these assays.

`O=C(c1ccccc1Cl)N1CCSCCS1(=O)=O` gave GalR3 antag -8.
For NC(=O)[C@@H]1CCCNc2c(I)cc([N+](=O)[O-])cc2C(=O)N[C@@H](CCC(=O)O)C(=O)N[C@@H](CO)C(=O)N1 the results were GPR7 antag -9, CHO parental Ca -9, OX1R antag-1 67* and OX1R antag-2 -8.
O=C(NCc1ccccc1)C1C(c2ccc3c(c2)OCO3)=Nc2ccccc2N1C(=O)c1cccc2ccccc12 (stereo not drawn) was read as GalR3 antag -5.
`CC(=O)c1ccc(N2CCN(C(=O)Nc3cccc(F)c3)CC2)cc1` gave GPR7 antag 4, CHO parental Ca -13, GalR3 antag -6, OX1R antag-1 5 and OX1R antag-2 -18.
Screening O=C(N/N=C/c1cc([N+](=O)[O-])ccc1O)c1cccc2cc[nH]c12 returned GPR7 antag -4, CHO parental Ca 57*, GalR3 antag -6, OX1R antag-1 34 and OX1R antag-2 49*.
For N=c1c(S(=O)(=O)c2ccccc2)cc2c(=O)n3ccccc3nc2n1CCCN1CCOCC1 the results were GPR7 antag -4, CHO parental Ca -12, GalR3 antag -7, OX1R antag-1 46* and OX1R antag-2 -17.
CC1CC(=O)c2ccccc2C1C (stereo not drawn) was read as GalR3 antag -3.
CN1CCC(N2CCN(C3CN(C4CCCCC4)S(=O)(=O)C3)CC2)CC1 (stereo not drawn) was read as GalR3 antag -4.
For CS(=O)(=O)c1cccc(NC(=O)C2CCCN2S(=O)(=O)c2ccc(F)cc2)c1 (stereo not drawn) the results were GPR7 antag 7, CHO parental Ca -3, GalR3 antag -7, OX1R antag-1 55* and OX1R antag-2 20.
Cc1ccc(NC(=O)CSc2nc3ccccc3c(=O)n2CCCN2CCCCC2)cc1Cl was read as GPR7 antag 25*, CHO parental Ca -4, GalR3 antag -7, OX1R antag-1 10 and OX1R antag-2 -19.
For CCSCCOC(=O)C1=C(C)NC(=O)NC1c1cc(OC)ccc1OC (stereo not drawn) the results were GPR7 antag -15, CHO parental Ca -4, GalR3 antag 3, OX1R antag-1 13 and OX1R antag-2 -22.
`COC(=O)c1ccc(CSc2nnc(N)s2)cc1` gave GPR7 antag 19*, CHO parental Ca 4, GalR3 antag 0, OX1R antag-1 26 and OX1R antag-2 1.
For CC(C)(C)n1nnnc1C(c1ccccc1)N1CCN(c2c(Cl)cncc2Cl)CC1 (stereo not drawn) the results were GalR3 antag -6.
`COC(=O)[C@]12C[C@H](CC(=O)NCc3cccc4ccccc34)C(=O)N(Cc3ccc4c(c3)OCO4)C1=C[C@H](C(C)(C)C)O[C@@H]2C` gave GalR3 antag -2.
`COC(=O)[C@]12C[C@H](CC(=O)NCc3ccc(OC)c(OC)c3)C(=O)N(Cc3ccccc3)C1=C[C@H](C1CCCC1)O[C@@H]2C` gave GalR3 antag 0.
`O=[N+]([O-])c1cccnc1Sc1ccc(F)cc1` gave CHO parental Ca 4, GalR3 antag 1, OX1R antag-1 9 and OX1R antag-2 -7.
COC(=O)[C@]12C[C@H](CC(=O)NCc3cccs3)C(=O)N(Cc3ccccc3)C1=C[C@H](C1CCCC1)O[C@@H]2C was read as GalR3 antag -4.
`O=C(Nc1ccc2nc(-c3ccco3)c(-c3ccco3)nc2c1)NC1CC1` gave GPR7 antag -1.
Cc1cccc(OCC(=O)OCC(=O)Nc2sccc2C(N)=O)c1 was read as CHO parental Ca 33*, GalR3 antag -4, OX1R antag-1 3 and OX1R antag-2 44*.
For O=C(Nc1ccccc1)c1cc(C2CCCCN2S(=O)(=O)c2ccc(F)cc2F)on1 (stereo not drawn) the results were GalR3 antag -8.
For O=[N+]([O-])c1ccc(O)c(/C=N/n2cnc3ccccc32)c1 the results were GPR7 antag -3, CHO parental Ca -8, GalR3 antag -2, OX1R antag-1 48* and OX1R antag-2 19.
`CC(C)C(=O)Nc1ccc(-c2csc(-c3ccccc3)n2)cc1` gave GPR7 antag 0, CHO parental Ca 41*, GalR3 antag -11, OX1R antag-1 18 and OX1R antag-2 13.
For O=C(NCc1cccnc1)c1cc(-c2ccccc2)on1 the results were GPR7 antag -4, CHO parental Ca -9, GalR3 antag -6, OX1R antag-1 13 and OX1R antag-2 -14.
Cc1cc(=O)[nH]c(-c2ccccc2)n1 was read as GPR7 antag 1, CHO parental Ca -9, GalR3 antag 1, OX1R antag-1 1 and OX1R antag-2 -27.
`Nc1ccc(Nc2ccncc2[N+](=O)[O-])cc1` gave GPR7 antag -4, CHO parental Ca -12, GalR3 antag 0, OX1R antag-1 64* and OX1R antag-2 -6.
Screening Cc1cc(/C=N/Nc2nc(N)ncc2[N+](=O)[O-])c(C)n1-c1ccccc1F returned GPR7 antag -3, CHO parental Ca -34, OX1R antag-1 44* and OX1R antag-2 -37.
For Cc1ccc(C)c(S(=O)(=O)N2CCN(c3nc(-c4cccnc4)nc4ccccc34)CC2)c1 the results were CHO parental Ca -39, GalR3 antag -5, OX1R antag-1 47* and OX1R antag-2 31.
For COc1cccc(-c2nc(CS(=O)(=O)CC(=O)Nc3ccccc3Cl)c(C)o2)c1 the results were GPR7 antag -4, CHO parental Ca -19, GalR3 antag 1, OX1R antag-1 51* and OX1R antag-2 5.
For CCOC(=O)n1ccc(C(=O)Nc2ccccc2F)n1 the results were GPR7 antag -9, CHO parental Ca 29*, GalR3 antag -3, OX1R antag-1 7 and OX1R antag-2 -7.
Cc1nc(Cl)sc1C(=O)Nc1ccccc1 was read as GPR7 antag 1, CHO parental Ca -2, GalR3 antag -10, OX1R antag-1 17 and OX1R antag-2 1.
`Cc1cc(C)cc(NC(=O)c2cc(C)n(Cc3cccs3)c2C)c1` gave GPR7 antag -14, CHO parental Ca 59*, GalR3 antag -4, OX1R antag-1 17 and OX1R antag-2 10.
`O=[N+]([O-])c1cc(Cl)cc(C2=NCCN2)c1` gave GPR7 antag -7, CHO parental Ca -5, GalR3 antag -6, OX1R antag-1 61* and OX1R antag-2 -7.
Cc1ccccc1OCCNc1cc(N2CCCCC2)ccc1[N+](=O)[O-] was read as GPR7 antag -3, CHO parental Ca 37*, GalR3 antag -4, OX1R antag-1 18 and OX1R antag-2 -4.
Screening CC1CN(C(=O)COC(=O)CSc2ccc(C(N)=O)cc2[N+](=O)[O-])CC(C)O1 (stereo not drawn) returned CHO parental Ca -17, GalR3 antag 3, OX1R antag-1 73* and OX1R antag-2 -3.
For CC[C@H](C)[C@H]1CNC(=S)N1CC1CCN(CCCC2CCCC2)CC1 the results were GalR3 antag 1.
